Experimental data: ChEMBL document CHEMBL1144404, “Aminoimidazolylmethyluracil analogues as potent inhibitors of thymidine phosphorylase and their bioreductive nitroimidazolyl prodrugs” (J Med Chem, 2005); call rule not given here
Values belong to the molecule of their own block, whether it stands above or below them.

Experiments:
Thymidine phosphorylase [1] = target: Thymidine phosphorylase (Escherichia coli K-12, UniProt P07650); test: Inhibitory concentration against thymidine phosphorylase of Escherichia coli
Thymidine phosphorylase (Escherichia coli K-12, UniProt P07650), sequence (P07650 whole entry): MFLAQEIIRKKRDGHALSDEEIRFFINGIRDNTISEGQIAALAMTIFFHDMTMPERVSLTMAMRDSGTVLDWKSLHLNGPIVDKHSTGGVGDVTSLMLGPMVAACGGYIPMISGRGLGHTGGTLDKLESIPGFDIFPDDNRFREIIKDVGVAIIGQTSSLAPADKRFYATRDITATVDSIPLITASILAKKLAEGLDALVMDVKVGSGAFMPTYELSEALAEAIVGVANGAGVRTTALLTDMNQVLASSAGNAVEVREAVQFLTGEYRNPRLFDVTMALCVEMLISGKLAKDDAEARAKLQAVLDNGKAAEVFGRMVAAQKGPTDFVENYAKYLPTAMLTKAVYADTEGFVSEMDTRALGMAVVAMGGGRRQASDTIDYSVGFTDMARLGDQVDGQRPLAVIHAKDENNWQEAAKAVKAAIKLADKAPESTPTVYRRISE

Thymidine phosphorylase [2] = target: T1, Thymidine phosphorylase (Homo sapiens, UniProt P19971); test: Inhibitory concentration against human thymidine phosphorylase
T1 sequence (P19971 whole entry): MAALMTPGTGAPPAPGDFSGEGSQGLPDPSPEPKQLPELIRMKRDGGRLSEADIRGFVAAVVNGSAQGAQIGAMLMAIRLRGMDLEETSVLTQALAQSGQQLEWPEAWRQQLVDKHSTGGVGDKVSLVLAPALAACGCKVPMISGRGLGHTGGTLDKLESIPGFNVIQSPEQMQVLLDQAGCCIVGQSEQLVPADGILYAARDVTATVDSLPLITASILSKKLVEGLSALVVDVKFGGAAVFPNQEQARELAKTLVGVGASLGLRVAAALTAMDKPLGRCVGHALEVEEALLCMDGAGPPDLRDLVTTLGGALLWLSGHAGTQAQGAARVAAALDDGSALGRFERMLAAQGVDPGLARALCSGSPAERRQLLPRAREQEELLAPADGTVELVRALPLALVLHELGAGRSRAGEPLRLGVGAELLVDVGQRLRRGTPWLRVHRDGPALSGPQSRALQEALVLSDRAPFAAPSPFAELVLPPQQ

[3] = Half-life was measured in mice after intravenous administration of 2 mg/kg; type: ADME, organism-based; parameters: dose 2 mg/kg, route intravenous; conditions: mouse, in vivo
Outline: (§1)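 Mice given a single dose by ip (10 mg/kg), oral (20 mg/kg) or iv (2 mg/kg) route. Blood sampled over 24 h after dosing; plasma analysed for parent compound. PK parameters (Cmax, Tmax, AUC, T1/2, F, C0, Cl, Vdss) derived from plasma concentration-time profiles.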

[4] = Maximum plasma concentration in mice after intraperitoneal administration of 10 mg/kg; type: ADME, organism-based; parameters: dose 10 mg/kg, route intraperitoneal; conditions: mouse, ip; outline: as §1
[5] = Maximum plasma concentration in mice after oral administration of 20 mg/kg; type: ADME, organism-based; parameters: dose 20 mg/kg, route oral; conditions: mouse; outline: as §1
[6] = Area under concentration-time curve for the compound was measured in mice after oral administration of 20 mg/kg; type: ADME, organism-based; parameters: dose 20 mg/kg, route oral; conditions: mouse, in vivo; outline: as §1
[7] = Maximum time to attain Cmax in mice after oral administration of 20 mg/kg; type: ADME, organism-based; parameters: dose 20 mg/kg, route oral; conditions: mouse, in vivo; outline: as §1
[8] = Clearance at time 0 was measured in mice after intravenous administration of 2 mg/kg; type: ADME, organism-based; parameters: dose 2 mg/kg, route intravenous; conditions: mouse, in vivo; outline: as §1
[9] = Area under concentration-time curve for the compound was measured in mice after intravenous administration of 2 mg/kg; type: ADME, organism-based; parameters: dose 2 mg/kg, route intravenous; conditions: mouse, in vivo; outline: as §1
[10] = Half-life was measured in mice after oral administration of 20 mg/kg; type: ADME, organism-based; parameters: dose 20 mg/kg, route oral; conditions: mouse, in vivo; outline: as §1
[11] = Steady state volume of distribution was measured in mice after intravenous administration of 2 mg/kg; type: ADME, organism-based; parameters: dose 2 mg/kg, route intravenous; conditions: mouse, in vivo, read-out: Vdss; outline: as §1
[12] = Half-life was measured in mice after intraperitoneal administration of 10 mg/kg; type: ADME, organism-based; parameters: dose 10 mg/kg, route intraperitoneal; conditions: mouse, in vivo, ip; outline: as §1
[13] = Maximum time to attain Cmax in mice after intraperitoneal administration of 10 mg/kg; type: ADME, organism-based; parameters: dose 10 mg/kg, route intraperitoneal; conditions: mouse, in vivo, ip; outline: as §1
[14] = Bioavailability in mouse (dose 10 mg/kg i.p.); type: ADME, organism-based; conditions: in vivo, ip; outline: as §1
[15] = Bioavailability in mouse (dose 2 mg/kg i.v.); type: ADME, organism-based; conditions: in vivo, iv; outline: as §1
[16] = Bioavailability in mouse (dose 20 mg/kg p.o.); type: ADME, organism-based; conditions: in vivo, po; outline: as §1
[17] = Concentration at time 0 was measured in mice after intravenous administration of 2 mg/kg; type: ADME, organism-based; parameters: dose 2 mg/kg, route intravenous; conditions: mouse, in vivo; outline: as §1
[18] = Area under concentration-time curve for the compound was measured in mice after intraperitoneal administration of 10 mg/kg; type: ADME, organism-based; parameters: dose 10 mg/kg, route intraperitoneal; conditions: mouse, in vivo, ip; outline: as §1
[19] = Maximum concentration was measured in mice after intraperitoneal administration of 10 mg/kg; type: ADME, organism-based; parameters: dose 10 mg/kg, route intraperitoneal; conditions: mouse, in vivo, ip; outline: as §1

IC50 (Thymidine phosphorylase [1]): 6.5 µM
SMILES: Nc1c[n+](Cc2nc(O)nc(O)c2Br)c[nH]1

IC50 (Thymidine phosphorylase [1]): 13.8 µM
IC50 (Thymidine phosphorylase [2]): 500 µM
SMILES: O=[N+]([O-])c1cn(Cc2cc(O)nc(O)n2)cn1

IC50 (Thymidine phosphorylase [1]): 7.3 µM
SMILES: Nc1c[n+](Cc2nc(O)nc(O)c2Cl)c[nH]1

IC50 (Thymidine phosphorylase [1]): 101 µM
IC50 (Thymidine phosphorylase [2]): 143 µM
SMILES: Nc1c[n+](Cc2cc(O)nc(O)n2)c[nH]1

Continued, molecule first:

SMILES: Nc1[nH]cc[n+]1Cc1[nH]c(=O)[nH]c(=O)c1Br
half-life [3]: 12 min
Cmax [4]: 5080 ng/mL
Cmax [5]: 350 ng/mL
AUC [6]: 0.968 µg/h/mL
Tmax [7]: 60 min
clearance [8]: > 72 mL/min/kg
AUC [9]: 0.292 µg/h/mL
half-life [10]: 132 min
Vd [11]: 1.3 L/kg
half-life [12]: 60 min
Tmax [13]: 5 min
bioavailability [14]: 103%
F [15]: Not Active
bioavailability [16]: 33%
C0 [17]: 3750 ng/mL
AUC [18]: 1.505 µg/h/mL

SMILES: O=c1[nH]c(Cn2cnc([N+](=O)[O-])c2)c(Cl)c(=O)[nH]1
IC50 (Thymidine phosphorylase [1]): 7 µM
IC50 (Thymidine phosphorylase [2]): 200 µM

SMILES: Cl.N=C1CCCN1Cc1[nH]c(=O)[nH]c(=O)c1Cl [TIPIRACIL HYDROCHLORIDE]
half-life [3]: 6 min
Cmax [19]: 4450 ng/mL
Cmax [5]: 391 ng/mL
AUC [6]: 0.99 µg/h/mL
Tmax [7]: 60 min
clearance [8]: > 72 mL/min/kg
AUC [9]: 0.19 µg/h/mL
half-life [10]: 102 min
Vd [11]: 2.1 L/kg
half-life [12]: 48 min
Tmax [13]: 4.98 min
bioavailability [14]: > 100%
F [15]: Not Active
bioavailability [16]: 52%
C0 [17]: 942 ng/mL
AUC [18]: 1.658 µg/h/mL

SMILES: O=c1[nH]c(Cn2cnc([N+](=O)[O-])c2)c(Br)c(=O)[nH]1
IC50 (Thymidine phosphorylase [1]): 6.6 µM
IC50 (Thymidine phosphorylase [2]): 181 µM
